Assay results taken from ChEMBL document CHEMBL3739392, “Development of highly potent phosphodiesterase 10A (PDE10A) inhibitors: Synthesis and in vitro evaluation of 1,8-dipyridinyl- and 1-pyridinyl-substituted imidazo[1,5-a]quinoxalines” (Eur J Med Chem, 2016).

What was measured:
[1] = target: cGMP-dependent 3',5'-cyclic phosphodiesterase (Homo sapiens, UniProt O00408); assay: Inhibition of cGMP activated human recombinant PDE2A using [3H]cAMP as substrate after 30 mins by scintillation proximity assay
cGMP-dependent 3',5'-cyclic phosphodiesterase, sequence (O00408 whole entry): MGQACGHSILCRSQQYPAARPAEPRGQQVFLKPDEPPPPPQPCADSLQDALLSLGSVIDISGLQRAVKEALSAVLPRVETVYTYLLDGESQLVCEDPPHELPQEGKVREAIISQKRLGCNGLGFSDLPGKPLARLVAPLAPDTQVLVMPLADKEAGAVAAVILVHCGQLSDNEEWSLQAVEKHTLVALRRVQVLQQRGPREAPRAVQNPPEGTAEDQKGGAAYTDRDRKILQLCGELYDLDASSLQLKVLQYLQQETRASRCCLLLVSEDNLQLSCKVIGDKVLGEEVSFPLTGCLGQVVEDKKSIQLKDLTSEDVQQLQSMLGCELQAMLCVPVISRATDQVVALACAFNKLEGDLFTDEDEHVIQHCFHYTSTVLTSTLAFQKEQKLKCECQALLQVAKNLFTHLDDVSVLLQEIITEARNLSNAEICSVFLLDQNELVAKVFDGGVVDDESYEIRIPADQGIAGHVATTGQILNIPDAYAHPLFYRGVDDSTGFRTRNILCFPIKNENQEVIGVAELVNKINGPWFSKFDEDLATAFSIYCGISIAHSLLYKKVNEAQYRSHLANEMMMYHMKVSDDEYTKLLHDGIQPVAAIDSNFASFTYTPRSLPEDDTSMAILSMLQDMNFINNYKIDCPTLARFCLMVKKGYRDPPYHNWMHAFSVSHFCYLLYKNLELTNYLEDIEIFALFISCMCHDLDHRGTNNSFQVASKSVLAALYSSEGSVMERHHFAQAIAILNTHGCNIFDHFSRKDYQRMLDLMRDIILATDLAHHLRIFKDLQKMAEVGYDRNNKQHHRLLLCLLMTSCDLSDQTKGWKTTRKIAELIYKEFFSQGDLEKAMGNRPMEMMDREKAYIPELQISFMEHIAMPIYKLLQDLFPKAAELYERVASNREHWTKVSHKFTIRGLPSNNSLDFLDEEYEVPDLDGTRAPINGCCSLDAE
In short: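 PDE2A (NM002599) activated with 1 µM cGMP; substrate 0.5 µM [3H]cAMP; scintillation proximity read-out at varied inhibitor concentrations with fixed enzyme amount; IC50 from two-parameter Hill model.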

Homo sapiens = organism: Homo sapiens; assay: Selectivity factor, ratio of IC50 for human recombinant PDE2A to IC50 for human recombinant PDE10A1
[2] = target: cAMP and cAMP-inhibited cGMP 3',5'-cyclic phosphodiesterase 10A (Homo sapiens, UniProt Q9Y233); assay: Inhibition of human recombinant PDE10A1 expressed in baculovirus infected insect SF21 cells using [3H]cAMP as substrate after 30 mins by scintillation proximity assay
In short: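 Cytosolic PDE10A1 from Sf21 lysate (sonication in Tris-HCl/EDTA/sucrose pH 7.4, 48000 g supernatant, stored -70°C). Assay in 50 mM Tris-HCl/5 mM MgCl2 with 0.1 µM [3H]cAMP, started by substrate, 37°C for 30 min; stopped with Ysi-SPA beads, settled 1 h, scintillation counting. Enzyme amount optimized per preparation; no-enzyme blank for non-specific activity; IC50 by two-parameter Hill model.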

[3] = target: Dual 3',5'-cyclic-AMP and -GMP phosphodiesterase 11A (Homo sapiens, UniProt Q9HCR9); assay: Inhibition of human PDE11A using [3H]cAMP as substrate after 30 mins by scintillation proximity assay
Dual 3',5'-cyclic-AMP and -GMP phosphodiesterase 11A, sequence (Q9HCR9 whole entry): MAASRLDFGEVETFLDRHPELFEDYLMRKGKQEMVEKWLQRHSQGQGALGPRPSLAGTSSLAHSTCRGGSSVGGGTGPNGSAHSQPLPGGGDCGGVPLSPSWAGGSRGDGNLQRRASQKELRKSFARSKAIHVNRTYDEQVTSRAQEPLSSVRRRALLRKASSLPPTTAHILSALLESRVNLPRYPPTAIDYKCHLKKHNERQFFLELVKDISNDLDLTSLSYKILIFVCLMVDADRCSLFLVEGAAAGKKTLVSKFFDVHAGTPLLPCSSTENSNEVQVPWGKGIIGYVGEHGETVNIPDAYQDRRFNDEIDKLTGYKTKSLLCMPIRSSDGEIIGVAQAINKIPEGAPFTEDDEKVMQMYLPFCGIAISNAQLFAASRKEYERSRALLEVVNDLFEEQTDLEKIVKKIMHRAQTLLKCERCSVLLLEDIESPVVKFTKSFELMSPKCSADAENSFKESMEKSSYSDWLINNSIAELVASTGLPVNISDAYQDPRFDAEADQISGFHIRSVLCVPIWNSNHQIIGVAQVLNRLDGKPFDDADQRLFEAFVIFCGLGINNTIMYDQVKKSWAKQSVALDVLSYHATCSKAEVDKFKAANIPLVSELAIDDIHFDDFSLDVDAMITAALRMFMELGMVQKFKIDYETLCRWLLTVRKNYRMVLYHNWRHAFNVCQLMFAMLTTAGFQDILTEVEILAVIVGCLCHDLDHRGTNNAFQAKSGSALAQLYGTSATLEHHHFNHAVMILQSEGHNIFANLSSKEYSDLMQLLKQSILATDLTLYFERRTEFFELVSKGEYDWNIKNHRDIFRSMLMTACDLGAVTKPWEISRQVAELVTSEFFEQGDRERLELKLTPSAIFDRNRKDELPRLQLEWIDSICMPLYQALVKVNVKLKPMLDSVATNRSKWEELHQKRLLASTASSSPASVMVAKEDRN

[4] = target: Dual specificity calcium/calmodulin-dependent 3',5'-cyclic nucleotide phosphodiesterase 1B (Homo sapiens, UniProt Q01064); assay: Inhibition of human PDE1B using [3H]cAMP as substrate after 30 mins by scintillation proximity assay
Dual specificity calcium/calmodulin-dependent 3',5'-cyclic nucleotide phosphodiesterase 1B, sequence (Q01064 whole entry): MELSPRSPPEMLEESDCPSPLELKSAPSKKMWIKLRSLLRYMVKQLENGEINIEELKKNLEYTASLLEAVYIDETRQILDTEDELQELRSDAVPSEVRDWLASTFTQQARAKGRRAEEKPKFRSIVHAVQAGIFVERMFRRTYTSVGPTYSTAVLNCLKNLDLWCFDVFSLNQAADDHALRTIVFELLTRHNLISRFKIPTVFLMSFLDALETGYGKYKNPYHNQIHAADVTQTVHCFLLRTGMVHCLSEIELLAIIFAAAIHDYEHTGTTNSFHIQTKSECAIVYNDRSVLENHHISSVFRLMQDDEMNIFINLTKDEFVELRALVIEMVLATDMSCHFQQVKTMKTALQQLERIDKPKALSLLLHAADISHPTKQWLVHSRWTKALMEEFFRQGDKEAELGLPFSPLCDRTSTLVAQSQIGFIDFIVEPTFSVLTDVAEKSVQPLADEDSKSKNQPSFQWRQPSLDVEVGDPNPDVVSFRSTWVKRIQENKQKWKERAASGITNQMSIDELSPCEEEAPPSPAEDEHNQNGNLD

[5] = target: 3',5'-cyclic-AMP phosphodiesterase 4A (Homo sapiens, UniProt P27815); assay: Inhibition of human PDE4A using [3H]cAMP as substrate after 30 mins by scintillation proximity assay
3',5'-cyclic-AMP phosphodiesterase 4A, sequence (P27815 whole entry): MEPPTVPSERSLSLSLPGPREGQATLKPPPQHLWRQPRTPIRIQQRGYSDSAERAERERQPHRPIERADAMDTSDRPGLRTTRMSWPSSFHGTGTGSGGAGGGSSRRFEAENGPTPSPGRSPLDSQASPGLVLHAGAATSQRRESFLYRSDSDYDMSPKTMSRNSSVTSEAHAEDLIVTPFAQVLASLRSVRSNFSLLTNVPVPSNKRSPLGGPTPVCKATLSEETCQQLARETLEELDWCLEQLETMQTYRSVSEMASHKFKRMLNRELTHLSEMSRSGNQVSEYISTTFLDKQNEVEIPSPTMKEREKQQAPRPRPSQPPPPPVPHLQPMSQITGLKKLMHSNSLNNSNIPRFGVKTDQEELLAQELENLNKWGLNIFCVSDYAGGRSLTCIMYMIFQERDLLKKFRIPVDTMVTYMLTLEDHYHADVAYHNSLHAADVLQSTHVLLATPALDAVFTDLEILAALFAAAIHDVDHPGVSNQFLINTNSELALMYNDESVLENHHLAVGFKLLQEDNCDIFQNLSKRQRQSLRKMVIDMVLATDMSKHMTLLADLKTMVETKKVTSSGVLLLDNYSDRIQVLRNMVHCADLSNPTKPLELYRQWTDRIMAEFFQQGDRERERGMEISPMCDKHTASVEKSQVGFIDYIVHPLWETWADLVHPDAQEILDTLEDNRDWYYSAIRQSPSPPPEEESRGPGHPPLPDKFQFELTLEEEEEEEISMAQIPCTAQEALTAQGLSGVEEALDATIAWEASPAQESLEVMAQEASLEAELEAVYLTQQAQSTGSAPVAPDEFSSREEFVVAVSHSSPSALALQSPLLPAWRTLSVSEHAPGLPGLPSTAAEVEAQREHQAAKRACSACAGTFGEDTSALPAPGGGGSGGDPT

[6] = target: High affinity cAMP-specific and IBMX-insensitive 3',5'-cyclic phosphodiesterase 8A (Homo sapiens, UniProt O60658); assay: Inhibition of human PDE8A using [3H]cAMP as substrate after 30 mins by scintillation proximity assay
[7] = target: cGMP-inhibited 3',5'-cyclic phosphodiesterase 3A (Homo sapiens, UniProt Q14432); assay: Inhibition of human PDE3A using [3H]cAMP as substrate after 30 mins by scintillation proximity assay
cGMP-inhibited 3',5'-cyclic phosphodiesterase 3A, sequence (Q14432 whole entry): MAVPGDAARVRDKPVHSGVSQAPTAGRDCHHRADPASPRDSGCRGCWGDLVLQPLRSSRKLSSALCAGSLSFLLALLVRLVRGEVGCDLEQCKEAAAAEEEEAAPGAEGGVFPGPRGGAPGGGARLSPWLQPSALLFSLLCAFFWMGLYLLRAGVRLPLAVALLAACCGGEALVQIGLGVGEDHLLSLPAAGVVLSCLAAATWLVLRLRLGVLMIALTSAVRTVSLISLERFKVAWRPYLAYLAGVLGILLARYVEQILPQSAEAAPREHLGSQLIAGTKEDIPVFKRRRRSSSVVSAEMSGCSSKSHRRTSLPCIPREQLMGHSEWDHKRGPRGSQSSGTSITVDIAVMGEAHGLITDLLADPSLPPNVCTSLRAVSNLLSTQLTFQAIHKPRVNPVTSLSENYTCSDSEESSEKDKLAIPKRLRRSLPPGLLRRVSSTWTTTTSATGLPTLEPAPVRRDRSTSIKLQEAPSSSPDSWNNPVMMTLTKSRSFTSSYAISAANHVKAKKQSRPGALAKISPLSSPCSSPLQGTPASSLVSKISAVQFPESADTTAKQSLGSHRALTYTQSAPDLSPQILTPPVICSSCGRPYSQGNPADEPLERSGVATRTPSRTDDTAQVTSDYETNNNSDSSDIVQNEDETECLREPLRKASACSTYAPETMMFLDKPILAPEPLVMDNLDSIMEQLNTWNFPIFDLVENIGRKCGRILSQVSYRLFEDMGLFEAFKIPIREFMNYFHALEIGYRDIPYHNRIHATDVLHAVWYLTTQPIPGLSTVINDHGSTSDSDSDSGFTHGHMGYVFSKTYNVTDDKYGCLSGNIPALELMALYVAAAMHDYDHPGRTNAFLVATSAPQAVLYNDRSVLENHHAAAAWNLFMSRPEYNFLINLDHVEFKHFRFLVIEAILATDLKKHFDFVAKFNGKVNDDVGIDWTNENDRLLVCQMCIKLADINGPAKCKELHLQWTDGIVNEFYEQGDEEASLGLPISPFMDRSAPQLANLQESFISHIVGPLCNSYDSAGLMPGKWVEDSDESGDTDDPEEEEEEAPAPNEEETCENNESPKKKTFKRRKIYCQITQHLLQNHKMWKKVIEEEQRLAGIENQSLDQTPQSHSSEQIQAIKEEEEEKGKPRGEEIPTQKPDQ

[8] = target: High affinity cGMP-specific 3',5'-cyclic phosphodiesterase 9A (Homo sapiens, UniProt O76083); assay: Inhibition of human PDE9A using [3H]cAMP as substrate after 30 mins by scintillation proximity assay
High affinity cGMP-specific 3',5'-cyclic phosphodiesterase 9A, sequence (O76083 whole entry): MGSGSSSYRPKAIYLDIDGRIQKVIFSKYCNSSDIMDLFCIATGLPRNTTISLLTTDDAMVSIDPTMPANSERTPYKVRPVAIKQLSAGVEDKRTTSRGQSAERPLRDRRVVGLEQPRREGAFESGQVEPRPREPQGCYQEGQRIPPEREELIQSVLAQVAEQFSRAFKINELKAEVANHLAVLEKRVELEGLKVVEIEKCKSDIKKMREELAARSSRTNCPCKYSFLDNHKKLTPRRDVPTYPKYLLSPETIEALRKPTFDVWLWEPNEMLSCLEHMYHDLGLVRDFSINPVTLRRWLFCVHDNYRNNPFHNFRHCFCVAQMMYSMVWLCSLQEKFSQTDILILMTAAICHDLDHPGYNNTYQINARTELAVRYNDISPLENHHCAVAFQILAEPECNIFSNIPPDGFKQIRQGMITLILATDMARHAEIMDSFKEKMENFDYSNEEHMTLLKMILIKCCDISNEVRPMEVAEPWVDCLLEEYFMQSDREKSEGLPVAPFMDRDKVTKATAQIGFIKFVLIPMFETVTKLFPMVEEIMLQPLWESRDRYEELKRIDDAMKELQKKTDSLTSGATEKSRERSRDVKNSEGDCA

[9] = target: 3',5'-cyclic-AMP phosphodiesterase 7B (Homo sapiens, UniProt Q9NP56); assay: Inhibition of human PDE7B using [3H]cAMP as substrate after 30 mins by scintillation proximity assay
[10] = Inhibition of bovine PDE6 using [3H]cAMP as substrate after 30 mins by scintillation proximity assay; design: species or system Bos taurus
[11] = target: cGMP-specific 3',5'-cyclic phosphodiesterase (Homo sapiens, UniProt O76074); assay: Inhibition of human PDE5A using [3H]cAMP as substrate after 30 mins by scintillation proximity assay

Structure (SMILES)	IC50 [1]	Ratio IC50 (Homo sapiens)	IC50 [2]	IC50 [3]	IC50 [4]	IC50 [5]	IC50 [6]	IC50 [7]	IC50 [8]	IC50 [9]	IC50 [10]	IC50 [11]
COc1cc(-c2ccnc(F)c2)cc2c1nc(C)c1c(C)nc(-c3ccnc(F)c3)n12	481 nM	306	1.57 nM	–	–	–	–	–	–	–	–	–
COc1cc(Br)cc2c1nc(C)c1c(C)nc(-c3cccnc3F)n12	23.9 nM	199	0.12 nM	494 nM	> 1000 nM	> 1000 nM	> 1000 nM	> 1000 nM	> 1000 nM	> 1000 nM	432 nM	606 nM
COc1cc(-c2ccc(F)nc2)cc2c1nc(C)c1c(C)nc(-c3cccnc3)n12	29.2 nM	88	0.33 nM	286 nM	> 1000 nM	> 1000 nM	> 1000 nM	> 1000 nM	> 1000 nM	> 1000 nM	631 nM	279 nM
COc1cc(-c2cccnc2)cc2c1nc(C)c1c(C)nc(-c3ccc(F)nc3)n12	78.6 nM	90	0.87 nM	395 nM	> 1000 nM	> 1000 nM	> 1000 nM	> 1000 nM	> 1000 nM	> 1000 nM	559 nM	228 nM
COc1cc(-c2ccncc2)cc2c1nc(C)c1c(C)nc(-c3ccc(F)nc3)n12	162 nM	164	0.99 nM	413 nM	> 1000 nM	> 1000 nM	> 1000 nM	> 1000 nM	> 1000 nM	< 1000 nM	585 nM	195 nM
COc1cc(-c2cccnc2)cc2c1nc(C)c1c(C)nc(-c3ccnc(F)c3)n12	46.8 nM	102	0.46 nM	–	–	–	–	–	–	–	–	–
COc1cc(C#N)cc2c1nc(C)c1c(C)nc(-c3cccnc3F)n12	98.6 nM	58	1.69 nM	–	–	–	–	–	–	–	–	–
COc1cc(-c2cccnc2)cc2c1nc(C)c1c(C)nc(-c3cccnc3)n12	10.9 nM	99	0.11 nM	286 nM	> 1000 nM	1000 nM	> 1000 nM	> 1000 nM	> 1000 nM	> 1000 nM	425 nM	232 nM
COc1cc(Br)cc2c1nc(C)c1c(C)nc(-c3ccnc(F)c3)n12	> 1000 nM	> 312	3.18 nM	–	–	–	–	–	–	–	–	–
COc1cc(-c2ccc(F)nc2)cc2c1nc(C)c1c(C)nc(-c3ccc(F)nc3)n12	395 nM	120	3.3 nM	> 1000 nM	> 1000 nM	> 1000 nM	> 1000 nM	> 1000 nM	> 1000 nM	> 1000 nM	> 1000 nM	> 1000 nM
COc1cc(-c2ccc(F)nc2)cc2c1nc(C)c1c(C)ncn12	> 1000 nM	> 38	26.3 nM	–	–	–	–	–	–	–	–	–
COc1cc(-c2cccnc2)cc2c1nc(C)c1c(C)nc(-c3cccnc3F)n12	3.49 nM	94	0.037 nM	457 nM	> 1000 nM	< 1000 nM	> 1000 nM	> 1000 nM	> 1000 nM	> 1000 nM	177 nM	91.6 nM
COc1cc(C#N)cc2c1nc(C)c1c(C)nc(-c3ccc(F)nc3)n12	> 1000 nM	> 49	20.4 nM	–	–	–	–	–	–	–	–	–
COc1cc(Br)cc2c1nc(C)c1c(C)nc(-c3ccc(F)nc3)n12	> 1000 nM	> 339	2.95 nM	> 1000 nM	> 1000 nM	> 1000 nM	> 1000 nM	> 1000 nM	> 1000 nM	> 1000 nM	> 1000 nM	> 1000 nM
COc1cc(-c2cccnc2F)cc2c1nc(C)c1c(C)nc(-c3cccnc3F)n12	2.06 nM	43	0.048 nM	–	–	–	–	–	–	–	–	–
COc1cc2ncnc(N3CC[C@@H](Oc4cnc5ccccc5n4)C3)c2cc1OC	–	–	16 nM	–	–	–	–	–	–	–	–	–
COc1cc(-c2ccc(F)nc2)cc2c1nc(C)c1c(C)nc(Br)n12	> 1000 nM	> 97	10.3 nM	–	–	–	–	–	–	–	–	–
COc1cc(-c2ccc(F)nc2)cc2c1nc(C)c1c(C)nc(-c3ccncc3)n12	65.7 nM	160	0.41 nM	> 1000 nM	> 1000 nM	841 nM	> 1000 nM	> 1000 nM	> 1000 nM	> 1000 nM	> 1000 nM	201 nM
